According to ChEMBL document CHEMBL4376888, “Discovery of Potent, Selective, and Direct Acid Sphingomyelinase Inhibitors with Antidepressant Activity” (J Med Chem, 2020):
Active and inactive are the calls of the source. The rule behind the calls is not given here.

What was measured:
[1] = target: T1, Sphingomyelin phosphodiesterase 2 (Homo sapiens) (UniProt O60906); test: Inhibition of neutral sphingomyelinase (unknown origin) at 100 uM using NBD-sphingomyelin as substrate after 30 mins by fluorescence based assay
T1 sequence (whole entry): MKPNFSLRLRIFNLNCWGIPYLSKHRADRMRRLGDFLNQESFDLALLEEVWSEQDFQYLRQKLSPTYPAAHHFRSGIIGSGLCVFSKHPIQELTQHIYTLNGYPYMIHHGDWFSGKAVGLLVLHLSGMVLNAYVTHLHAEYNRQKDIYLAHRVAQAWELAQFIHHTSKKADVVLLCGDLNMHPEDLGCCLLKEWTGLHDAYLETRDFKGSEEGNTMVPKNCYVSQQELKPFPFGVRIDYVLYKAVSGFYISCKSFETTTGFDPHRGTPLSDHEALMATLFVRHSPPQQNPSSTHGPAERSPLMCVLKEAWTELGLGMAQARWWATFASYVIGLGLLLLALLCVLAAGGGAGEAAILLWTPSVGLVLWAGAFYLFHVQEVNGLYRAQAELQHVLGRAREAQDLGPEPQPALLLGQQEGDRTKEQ
Method in brief: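 Neutral sphingomyelinase assay run as the ASM cell-extract assay (NBD-sphingomyelin, 37 °C, 30 min, chloroform/methanol extraction, TLC, NBD-ceramide fluorescence). Buffer was 200 mM Tris-HCl pH 7.4 with 10 mM MgCl2 and 10 mM dithiothreitol. Tested at 100 μM.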

[2] = Drug concentration in Sprague-Dawley rat brain at 48 mg/kg, ip after 4 hrs by LC-MS/MS analysis; assay type: ADME, organism-based; settings: read-out: Drug uptake
Method in brief: (§1)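 Nine female SD rats, three per time point, single ip dose of 48 mg/Kg. At 0.5, 2 and 4 h rats were anesthetized with CO2. Heart blood was taken into EDTA-K2 and centrifuged 1500 g, 10 min, for plasma. Brain was weighed and homogenized 1:5 in 20% methanol-water. LC-MS/MS on a C18 column. Mean of 3.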

[3] = Drug concentration in Sprague-Dawley rat plasma at 48 mg/kg, ip after 4 hrs by LC-MS/MS analysis; assay type: ADME, organism-based; method in brief: as §1
[4] = Ratio of drug uptake in Sprague-Dawley rat brain to plasma at 48 mg/kg, ip after 30 mins by LC-MS/MS analysis; assay type: ADME, organism-based; settings: read-out: BPR; method in brief: as §1
Rattus norvegicus = test: Reversal of reserpine-induced inhibition of neurogenesis in ip dosed Sprague-Dawley rat hippocampus administered twice daily for 2 weeks by EDU-incorporation assay; assay type: functional, organism-based
Method in brief: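 Rats given EDU 8 mg/kg twice in 1 day and sacrificed 96 h later. Brains shock-frozen and sectioned, washed with 2 mg/mL glycine and PBS, stained with 1X Click-iT solution for 30 min, washed with 0.5% Triton X-100. Counterstained with 1X Hoechst 33342 for 30 min, then imaged by fluorescence microscopy. n=5.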

inhibition [1]: inactive
concentration at 4 h [2]: 1300 ng/g
concentration at 4 h [3]: 144 ng/mL
Kp at 0.5 h [4]: 2.94
Compound: O=C(NO)c1cc(OCc2ccc(-c3ccc(Cl)cc3)cc2)no1
Activity (Rattus norvegicus): Dose-dependent effect
